Assay results taken from EPA's CvTdb concentration-time database.
Where “and” joins values, the source holds several entries; their conditions need not be identical. Equal entries are not always repeated.

What was measured:
[1] = test system: rat; test: concentration in lung after dosing; conditions: dosed: benzo(a)pyrene, 40 umol/kg, iv, male, Sprague Dawley
[2] = test system: rat; test: concentration in blood after dosing; conditions: dosed: benzo(a)pyrene, 40 umol/kg, iv, male, Sprague Dawley
[3] = test system: rat; test: concentration in liver after dosing; conditions: dosed: benzo(a)pyrene, 40 umol/kg, iv, male, Sprague Dawley
[4] = test system: rat; test: concentration in adipose after dosing; conditions: dosed: benzo(a)pyrene, 40 umol/kg, iv, male, Sprague Dawley
[5] = test system: rat; test: concentration in skin after dosing; conditions: dosed: benzo(a)pyrene, 40 umol/kg, iv, male, Sprague Dawley
[6] = test system: rat; test: concentration in kidney after dosing; conditions: dosed: benzo(a)pyrene, 40 umol/kg, iv, male, Sprague Dawley
[7] = test system: rat; test: concentration in feces after dosing; conditions: dosed: benzo(a)pyrene, 40 umol/kg, iv, male, Sprague Dawley
[8] = test system: rat; test: concentration in blood after dosing (% dose/mL); conditions: dosed: benzo(a)pyrene, 117 nmol, iv, male, Sprague Dawley
[9] = test system: human; test: concentration in blood after dosing; conditions: dosed: chlorobenzene, 10 ppm, inhalation, duration: 8 hr
Procedure, shortened: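 A PubMed search, classifier screening and manual review identified published in vivo toxicokinetic studies, which together with two structured collections supplied concentration-versus-time and amount-versus-time points. Points were mostly digitised from plot screenshots with WebPlotDigitizer, otherwise copied from tables. Dose, route, subject details and medium were hand-curated from each paper, and sampling and analytical methods are those of the sources, often unreported.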

Q: With `c1ccc2c(c1)cc1ccc3cccc4ccc2c1c34` [benzo(a)pyrene] as the molecule, how does the concentration in lung ([1]; 2 h) read?
A: Its concentration in lung is 17 µmol/kg.

Q: And the concentration in lung ([1]; 4 h)?
A: The concentration in lung was 10.2 µmol/kg.

Q: What about the concentration in lung ([1]; 8 h) of the same molecule?
A: Its concentration in lung is 17.6 µmol/kg.

Q: And the concentration in lung ([1]; 16 h)?
A: The concentration in lung was 16.9 µmol/kg.

Q: And the concentration in lung ([1]; 24 h)?
A: Its concentration in lung is 8.02 µmol/kg.

Q: And the concentration in lung ([1]; 33 h)?
A: The concentration in lung was 11.2 µmol/kg.

Q: And the concentration in lung ([1]; 48 h)?
A: The concentration in lung was 7.35 µmol/kg.

Q: And the concentration in lung ([1]; 72 h)?
A: Its concentration in lung is 5.18 µmol/kg.

Q: What about the concentration in blood ([2]; 2 h) of the same molecule?
A: The concentration in blood was 0.422 µmol/kg.

Q: What about the concentration in blood ([2]; 4 h) of the same molecule?
A: The concentration in blood was 0.118 µmol/kg.

Q: What about the concentration in blood ([2]; 8 h) of the same molecule?
A: Its concentration in blood is 0.076 µmol/kg.

Q: And the concentration in blood ([2]; 16 h)?
A: The concentration in blood was 0.0274 µmol/kg.

Q: And the concentration in blood ([2]; 24 h)?
A: Its concentration in blood is 0.0156 µmol/kg.

Q: And the concentration in blood ([2]; 33 h)?
A: The concentration in blood was 0.0066 µmol/kg.

Q: And the concentration in blood ([2]; 48 h)?
A: The concentration in blood was 0.005 µmol/kg.

Q: What about the concentration in blood ([2]; 72 h) of the same molecule?
A: Its concentration in blood is 0.0024 µmol/kg.

Q: What about the concentration in liver ([3]; 2 h) of the same molecule?
A: The concentration in liver was 2.31 µmol/kg.

Q: What about the concentration in liver ([3]; 4 h) of the same molecule?
A: The concentration in liver was 1.91 µmol/kg.

Q: And the concentration in liver ([3]; 8 h)?
A: The concentration in liver was 1.79 µmol/kg.

Q: What about the concentration in liver ([3]; 16 h) of the same molecule?
A: Its concentration in liver is 0.574 µmol/kg.

Q: What about the concentration in liver ([3]; 24 h) of the same molecule?
A: Its concentration in liver is 0.21 µmol/kg.

Q: What about the concentration in liver ([3]; 33 h) of the same molecule?
A: Its concentration in liver is 0.165 µmol/kg.

Q: What about the concentration in liver ([3]; 48 h) of the same molecule?
A: Its concentration in liver is 0.0546 µmol/kg.

Q: What about the concentration in liver ([3]; 72 h) of the same molecule?
A: The concentration in liver was 0.0254 µmol/kg.

Q: What about the concentration in adipose ([4]; 2 h) of the same molecule?
A: The concentration in adipose was 2.47 µmol/kg.

Q: And the concentration in adipose ([4]; 4 h)?
A: The concentration in adipose was 1.4 µmol/kg.

Q: And the concentration in adipose ([4]; 8 h)?
A: Its concentration in adipose is 3.23 µmol/kg.

Q: What about the concentration in adipose ([4]; 16 h) of the same molecule?
A: The concentration in adipose was 3.19 µmol/kg.

Q: What about the concentration in adipose ([4]; 24 h) of the same molecule?
A: The concentration in adipose was 2.11 µmol/kg.

Q: What about the concentration in adipose ([4]; 33 h) of the same molecule?
A: The concentration in adipose was 2.4 µmol/kg.

Q: What about the concentration in adipose ([4]; 48 h) of the same molecule?
A: Its concentration in adipose is 1.27 µmol/kg.

Q: What about the concentration in adipose ([4]; 72 h) of the same molecule?
A: The concentration in adipose was 0.663 µmol/kg.

Q: And the concentration in skin ([5]; 2 h)?
A: Its concentration in skin is 7.56 µmol/kg.

Q: And the concentration in skin ([5]; 4 h)?
A: Its concentration in skin is 2.74 µmol/kg.

Q: What about the concentration in skin ([5]; 8 h) of the same molecule?
A: Its concentration in skin is 1.7 µmol/kg.

Q: What about the concentration in skin ([5]; 16 h) of the same molecule?
A: The concentration in skin was 0.783 µmol/kg.

Q: What about the concentration in skin ([5]; 24 h) of the same molecule?
A: The concentration in skin was 0.102 µmol/kg.

Q: And the concentration in skin ([5]; 33 h)?
A: Its concentration in skin is 0.0296 µmol/kg.

Q: And the concentration in skin ([5]; 48 h)?
A: Its concentration in skin is 0.0205 µmol/kg.

Q: What about the concentration in skin ([5]; 72 h) of the same molecule?
A: The concentration in skin was 0.018 µmol/kg.

Q: And the concentration in kidney ([6]; 2 h)?
A: Its concentration in kidney is 0.53 µmol/kg.

Q: And the concentration in kidney ([6]; 4 h)?
A: The concentration in kidney was 0.145 µmol/kg.

Q: What about the concentration in kidney ([6]; 8 h) of the same molecule?
A: Its concentration in kidney is 0.164 µmol/kg.

Q: And the concentration in kidney ([6]; 16 h)?
A: Its concentration in kidney is 0.0435 µmol/kg.

Q: What about the concentration in kidney ([6]; 24 h) of the same molecule?
A: Its concentration in kidney is 0.0127 µmol/kg.

Q: And the concentration in kidney ([6]; 33 h)?
A: The concentration in kidney was 0.008 µmol/kg.

Q: And the concentration in kidney ([6]; 48 h)?
A: The concentration in kidney was 0.004 µmol/kg.

Q: And the concentration in kidney ([6]; 72 h)?
A: The concentration in kidney was 0.001 µmol/kg.

Q: And the concentration in feces ([7]; 2 h)?
A: The concentration in feces was 0.0005 µmol/kg.

Q: What about the concentration in feces ([7]; 4 h) of the same molecule?
A: The concentration in feces was 0.002 µmol/kg.

Q: And the concentration in feces ([7]; 8 h)?
A: The concentration in feces was 0.0127 µmol/kg.

Q: What about the concentration in feces ([7]; 16 h) of the same molecule?
A: The concentration in feces was 0.0779 µmol/kg.

Q: What about the concentration in feces ([7]; 24 h) of the same molecule?
A: Its concentration in feces is 0.351 µmol/kg.

Q: What about the concentration in feces ([7]; 33 h) of the same molecule?
A: The concentration in feces was 0.382 µmol/kg.

Q: And the concentration in feces ([7]; 48 h)?
A: Its concentration in feces is 0.354 µmol/kg.

Q: What about the concentration in feces ([7]; 72 h) of the same molecule?
A: Its concentration in feces is 0.397 µmol/kg.

Q: And the concentration in blood ([8]; 55 s)?
A: The concentration in blood was 0.859.

Q: What about the concentration in blood ([8]; 206 s) of the same molecule?
A: Its concentration in blood is 0.278.

Q: And the concentration in blood ([8]; 0.3233 h)?
A: Its concentration in blood is 0.081.

Q: And the concentration in blood ([8]; 0.4938 h)?
A: The concentration in blood was 0.0586.

Q: And the concentration in blood ([8]; 0.7433 h)?
A: Its concentration in blood is 0.0404.

Q: What about the concentration in blood ([8]; 0.9867 h) of the same molecule?
A: Its concentration in blood is 0.0307.

Q: And the concentration in blood ([8]; 1.736 h)?
A: The concentration in blood was 0.012.

Q: What about the concentration in blood ([8]; 2.474 h) of the same molecule?
A: Its concentration in blood is 0.00662.

Q: What about the concentration in blood ([8]; 3.463 h) of the same molecule?
A: The concentration in blood was 0.00438.

Q: And the concentration in blood ([8]; 3.977 h)?
A: Its concentration in blood is 0.00384.

Q: And the concentration in blood ([8]; 4.987 h)?
A: The concentration in blood was 0.00267.

Q: `Clc1ccccc1` [chlorobenzene] was tested. Which concentration in blood ([9]; 8.065 h) did it give?
A: The concentration in blood was 182 ng/mL.

Q: And the concentration in blood ([9]; 8.199 h)?
A: The concentration in blood was 192 ng/mL and 167 ng/mL and 100 ng/mL.

Q: And the concentration in blood ([9]; 8.252 h)?
A: The concentration in blood was 145 ng/mL.

Q: And the concentration in blood ([9]; 8.284 h)?
A: The concentration in blood was 200 ng/mL.

Q: And the concentration in blood ([9]; 8.434 h)?
A: The concentration in blood was 120 ng/mL.

Q: What about the concentration in blood ([9]; 8.451 h) of the same molecule?
A: The concentration in blood was 158 ng/mL.

Q: What about the concentration in blood ([9]; 8.532 h) of the same molecule?
A: The concentration in blood was 65.3 ng/mL.

Q: And the concentration in blood ([9]; 8.536 h)?
A: The concentration in blood was 158 ng/mL and 140 ng/mL.

Q: What about the concentration in blood ([9]; 8.617 h) of the same molecule?
A: The concentration in blood was 112 ng/mL.

Q: What about the concentration in blood ([9]; 8.633 h) of the same molecule?
A: Its concentration in blood is 109 ng/mL.

Q: What about the concentration in blood ([9]; 8.82 h) of the same molecule?
A: Its concentration in blood is 107 ng/mL.

Q: And the concentration in blood ([9]; 8.872 h)?
A: The concentration in blood was 128 ng/mL and 140 ng/mL and 51.8 ng/mL.

Q: What about the concentration in blood ([9]; 9.018 h) of the same molecule?
A: Its concentration in blood is 102 ng/mL.

Q: And the concentration in blood ([9]; 9.124 h)?
A: Its concentration in blood is 119 ng/mL.

Q: What about the concentration in blood ([9]; 9.201 h) of the same molecule?
A: The concentration in blood was 49.6 ng/mL and 92.9 ng/mL.

Q: And the concentration in blood ([9]; 9.205 h)?
A: The concentration in blood was 119 ng/mL.

Q: And the concentration in blood ([9]; 9.387 h)?
A: The concentration in blood was 98.1 ng/mL.

Q: And the concentration in blood ([9]; 9.533 h)?
A: The concentration in blood was 78.8 ng/mL and 44.2 ng/mL.

Q: What about the concentration in blood ([9]; 9.537 h) of the same molecule?
A: The concentration in blood was 108 ng/mL.

Q: And the concentration in blood ([9]; 9.582 h)?
A: The concentration in blood was 100 ng/mL.

Q: What about the concentration in blood ([9]; 9.87 h) of the same molecule?
A: The concentration in blood was 96 ng/mL and 69.7 ng/mL and 42.1 ng/mL.

Q: And the concentration in blood ([9]; 10.2 h)?
A: Its concentration in blood is 40.5 ng/mL and 77.5 ng/mL and 91.3 ng/mL.

Q: And the concentration in blood ([9]; 10.53 h)?
A: Its concentration in blood is 50.2 ng/mL and 63.4 ng/mL and 71.5 ng/mL.

Q: And the concentration in blood ([9]; 10.86 h)?
A: The concentration in blood was 41.7 ng/mL.

Q: What about the concentration in blood ([9]; 10.87 h) of the same molecule?
A: Its concentration in blood is 58.7 ng/mL and 66.2 ng/mL.

Q: What about the concentration in blood ([9]; 11.2 h) of the same molecule?
A: The concentration in blood was 60.9 ng/mL.
